Screening data: PubChem BioAssay, Johns Hopkins Ion Channel Center
Sampled rows, rich in hits. Any-hit rate of the full collection: about 3.5%.
MrgX1 agonist – agonists of human MrgX1 receptor | MrgX1-HEK293 cells, Fluo-4 calcium fluorescence, agonist mode; hits give high values | AID 588627 | actives 0.44% (n = 310,000) | B-score at 10 µM | Q96LB2;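 active means calcium response B-score plate-corrected fluorescence ratio at least 3 library SD, with starting fluorescence B-score inside 5 SD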
Target sequence (Q96LB2 whole entry, looked up): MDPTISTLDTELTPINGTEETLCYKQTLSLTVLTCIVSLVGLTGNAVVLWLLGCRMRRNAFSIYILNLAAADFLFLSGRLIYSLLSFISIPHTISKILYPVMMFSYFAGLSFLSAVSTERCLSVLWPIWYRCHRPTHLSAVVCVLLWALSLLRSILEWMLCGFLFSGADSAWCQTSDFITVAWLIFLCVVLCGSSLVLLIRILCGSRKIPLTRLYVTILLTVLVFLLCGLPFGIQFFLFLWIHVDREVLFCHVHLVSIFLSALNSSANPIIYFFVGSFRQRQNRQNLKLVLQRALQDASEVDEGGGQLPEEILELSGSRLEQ
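Material: MrgX1-expressing HEK293 cells; input: 15,000 cells per well; doses: test compound given as first of three sequential additions; schedule: overnight plating before 1 h dye loading; technique: Fluo-4 NW calcium-flux fluorescence, kinetic read; evaluation: baseline-normalised fluorescence change ratio, B-scored; control set: plate-wise positive and negative controls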
RGS4 inh – inhibitors of human RGS4; HEK293 M3R/RGS4 inducible, Fluo-4 calcium flux; hits give high values; triggered by carbachol at its EC20; B-score at 10 µM; actives 0.45% (n = 310,000); AID 463165;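 active means B-score, a plate-corrected calcium signal, over three deviations above library mean, with baseline fluorescence within five deviations of library mean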;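 further: RGS4 expression induced by doxycycline in cells with stable M3 receptor; B-score is computed from the integrated fluorescence ratio over baseline after carbachol; higher B-score means a larger calcium signal and so more RGS4 inhibition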
Target sequence (P49798 whole entry, looked up): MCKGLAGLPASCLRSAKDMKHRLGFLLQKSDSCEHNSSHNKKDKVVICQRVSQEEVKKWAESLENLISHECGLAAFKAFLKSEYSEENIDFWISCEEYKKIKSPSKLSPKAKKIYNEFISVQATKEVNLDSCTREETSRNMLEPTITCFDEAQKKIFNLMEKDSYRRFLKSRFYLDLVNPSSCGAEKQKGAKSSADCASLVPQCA
MrgX1 antagonist – human MrgX1 receptor antagonism, primary screen; AID 588676; actives 1.3% (n = 310,000); Q96LB2; B-score at 10 µM; MRGX1-HEK293 calcium flux, Fluo-4, BAM8-22 antagonism; hits give low values;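 active means calcium-response B-score plate-corrected more than 3 library SD below zero, starting fluorescence within 5 deviations, no agonist response on first addition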;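 further: peak minus trough fluorescence over baseline after final BAM8-22 challenge near maximal dose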
MrgX1 PAM – allosterically activates human MrgX1 receptor signaling. B-score at 10 µM. Q96LB2. MrgX1-HEK293, Fluo-4 calcium flux, FDSS; hits give high values. actives 0.63% (n = 310,000);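 active means plate-corrected calcium response at least 3 library SD above typical, normal starting fluorescence, not activating the receptor alone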;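 further: compound read alongside a low EC10 to EC30 dose of BAM8-22 agonist; peak minus trough fluorescence over baseline measured at the second addition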
RGS4 pot – potentiators or activators of RGS4; HEK293 M3R/inducible RGS4, carbachol calcium flux Fluo4; hits give low values; AID 463111; actives 0.92% (n = 310,000); B-score at 10 µM;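 active means B-score of the integrated calcium signal more than 4 SD below the library mean, with starting fluorescence not abnormally high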;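 further: negative B-score means reduced calcium response which marks RGS4 activation or potentiation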
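Material: Inducible-RGS4 HEK293 cells carrying M3 receptor; also added: carbachol at ECmax as muscarinic agonist stimulus; incubation: compound preincubation 20 min at room temperature before agonist; signal: Fluo4-AM (2 µM) calcium-flux fluorescence, kinetic read; measure: integrated calcium ratio converted to B score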
MrgX1 allo conf – reconfirmed allosteric activator of human MrgX1 receptor. shares compounds with MrgX1 PAM. MrgX1-HEK293, Fluo-4 calcium fluorescence, FDSS. activation (ratio percentage), % at 10 µM. actives 13% (n = 1,200). AID 602413;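 active means ratio at least 3 SD above the weak peptide control, stable starting fluorescence, no direct agonism earlier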;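 further: compound followed by low BAM8-22 agonist challenge near EC20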
HEK293 Ca flux – MrgX1 antagonist counter-screen hit in parental HEK293 cells | AID 624111 | shares compounds with MrgX1 antagonist | fluorescence ratio F(max-min)/F0 at 10 µM | actives 2% (n = 4,000) | Fluo-4 calcium fluorescence, FDSS;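 active means duplicate-averaged calcium fluorescence ratio at least three times the standard deviation of buffer wells, a nonspecific response in parental cells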
HEK293 Ca counter – counter-screen for MrgX1 allosteric activators: effect in parental HEK293 cells | shares compounds with MrgX1 antagonist | parental HEK293 calcium flux, Fluo-4 fluorescence ratio; hits give high values | fluorescence ratio F(max-min)/F0 at 10 µM | actives 0.4% (n = 4,000) | AID 624114;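 active means calcium fluorescence ratio, averaged over duplicates, at least 3 SD of the buffer-well ratio, meaning a nonspecific response in receptor-free cells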;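 further: untransfected parental HEK293 lacking MrgX1 used as counterscreen for MrgX1 allosteric activators; fluorescence change taken during the second addition on a kinetic imager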
HEK293 Ca cntr2 – counter-screen for MrgX1 activators: effect in parental HEK293 cells; shares compounds with MrgX1 antagonist; Fluo-4 calcium fluorescence (FDSS); hits give high values; fluorescence ratio F(max-min)/F0 at 10 µM; actives 8.7% (n = 4,000); AID 624115;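 active means calcium fluorescence ratio at least three times the spread of buffer wells, meaning a non-specific response in parental cells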
* marks the source's active call; other numbers are inactive results; i = inactive; / = not tested or not shown.

SMILES	MrgX1 agonist	RGS4 inh	MrgX1 antagonist	MrgX1 PAM	RGS4 pot	MrgX1 allo conf	HEK293 Ca flux	HEK293 Ca counter	HEK293 Ca cntr2
Cc1ccc(Sc2nnc(-c3ccccc3)cc2C#N)cc1	i	i	i	i	i	/	/	/	/
S=C(NCc1ccco1)Nc1ccc(Cl)cn1	i	i	i	i	i	/	/	/	/
Cc1nnc(Sc2c(N)n(C)c(=O)n(C)c2=O)s1	i	i	i	11*	i	i	i	i	i
COc1ccc2c(c1)cc(C)c1nnc(SCC(=O)N(C)c3nc(-c4ccccc4)cs3)n12	i	i	i	20*	i	i	i	i	i
Clc1ccc(-c2cc3ccccc3nc2N2CCOCC2)cc1	i	i	i	11*	i	i	i	i	i
O=C1CCC2=C(CCCC2=O)N1	i	i	i	10*	i	i	i	i	i
CC(Oc1ccc(Br)cc1)C(=O)Nc1ccc(N2CCOCC2)cc1N1CCOCC1 (configuration not stated)	i	i	i	i	i	/	/	/	/
CN(C)CCn1c(=S)[nH]c2ncccc2c1=O	i	i	i	13*	i	i	i	i	i
C#CC(CC)(CC)NC(=S)Nc1cccc(C(C)=O)c1	i	i	i	8.3*	i	i	i	i	i
Cc1ccc(NC(=S)NCC2CCN(C(C)c3ccccc3)C2)cc1 (configuration not stated)	i	i	i	22*	i	i	i	i	i
C=C(C)C(=O)Nc1ccc2c(c1)OCCOCCOCCO2	i	i	i	i	i	/	/	/	/
Nc1nc(-c2ccccc2)cs1	i	i	i	i	i	/	/	/	/
NC(=O)c1c(NC(=O)c2cccs2)sc2c1CCCCCC2	i	i	i	8.5*	i	i	i	i	i
CCOC(=O)c1c(C)[nH]c(C)c1C(=O)COC(=O)c1c(OC)cccc1OC	i	i	i	7.1*	i	i	i	i	i
O=C(c1cccc(-n2cccc2)c1)N1CCN(S(=O)(=O)c2ccccc2)CC1	i	i	i	i	i	/	/	/	/
CNc1nc(CC(C)=O)ns1	i	i	i	i	i	/	/	/	/
C#CC(C)OC(=O)Nc1cnccc1C(F)(F)F (configuration not stated)	i	i	i	i	i	/	/	/	/
Nc1nc(C(c2ccccc2)c2ccccc2)cs1	i	i	i	8.7*	i	i	i	i	i
Cc1cc(NC(=O)c2ccc(N3C(=O)C4C5C=CC(C5)C4C3=O)cc2)no1 (configuration not stated)	i	i	i	i	i	/	/	/	/
Cc1cc(=O)oc2cc(OCC(=O)N3CCN(C(=O)C4COc5ccccc5O4)CC3)ccc12 (configuration not stated)	i	i	i	i	i	/	/	/	/
CCSc1nc2c(c(=O)[nH]1)C(c1cccnc1)C(C(=O)OC)=C(C)N2 (configuration not stated)	i	i	i	8.5*	i	i	i	i	i
COc1ccc(OCCC(=O)NCC23CC4CC(CC(C4)C2)C3)cc1	i	i	i	8.9*	i	i	i	i	i
CCc1ccc(OCC(=O)NNC(=S)NC(=O)C2CC2)c(Br)c1	i	i	i	i	i	/	/	/	/
Cc1cc(SCC(=O)c2ccc(O)c(O)c2)nc2ccccc12	i	i	i	11*	i	i	i	i	i
CCOC(=O)c1c(-c2ccccc2)oc2ccc(OC(C)C(=O)O)cc12 (configuration not stated)	i	i	i	7.7*	i	i	i	i	i
SMILES	MrgX1 agonist	RGS4 inh	MrgX1 antagonist	MrgX1 PAM	RGS4 pot	MrgX1 allo conf	HEK293 Ca flux	HEK293 Ca counter	HEK293 Ca cntr2
Cc1cccc(NC(=O)C2CCN(C(=O)N3CCOc4ccccc43)CC2)c1C	i	i	i	i	i	/	/	/	/
Cc1cccn2c(=O)c(C(=O)NC3CCCCC3C)c(O)nc12 (configuration not stated)	i	i	i	i	i	/	/	/	/
CN1CCN(C(=O)CCCN2C(=O)/C(=C/c3ccccc3)SC2=S)CC1	i	i	i	i	i	/	/	/	/
CCCn1c(SCC(=O)Nc2cccc(C)n2)nnc1C(C)C	i	i	i	8.2*	i	i	i	i	i
Cc1ccc(/C=C(\NC(=O)c2ccccc2)C(=O)NC2CCN(Cc3ccccc3)CC2)o1	i	i	i	i	i	/	/	/	/
C=CCn1c(=O)c(C(=O)Nc2ccccc2S(N)(=O)=O)c(O)c2ccccc21	i	i	i	8.4*	i	i	i	i	i
C=CCNC(=S)/N=c1/ccccn1CC	i	i	i	i	i	/	/	/	/
Cc1ccc(NC(=O)CC(NCC2CCCO2)C(=O)O)cc1C (configuration not stated)	i	i	i	i	i	/	/	/	/
Cc1c(OC(C)C(=O)NCCCN2CCOCC2)ccc2c3c(c(=O)oc12)CCCC3 (configuration not stated)	i	i	i	6.9*	i	i	i	i	i
O=C(CSc1nc2ccccc2o1)N1CCCC1	i	i	i	i	i	/	/	/	/
Cc1cc(C)cc(NC(=O)C2CCN(S(=O)(=O)c3ccc4c(c3)NC(=O)C(C)S4)CC2)c1 (configuration not stated)	i	i	i	i	i	/	/	/	/
CCCCc1ccc(S(=O)(=O)Nc2ccc(C)c(NS(C)(=O)=O)c2)cc1	i	i	i	9.7*	i	i	i	i	i
O=C(Cc1cccc2ccccc12)NCCc1ccccc1	i	i	i	i	i	/	/	/	/
COCC(C)NC(=O)c1ccc(CN2CCc3ccccc3C2)cc1 (configuration not stated)	i	i	i	i	i	/	/	/	/
Cc1cc(NCCCO)n2nc(-c3cccs3)cc2n1	i	i	i	i	i	/	/	/	/
